Active and inactive are the calls of the source. No cut-off for these calls is given here.
System: not listed separately
Assay: Neuroprotective activity against H2O2-induced rat differentiated PC12 cell death assessed as increase in cell viability at 10 uM after 24 hrs by MTT assay
Assay type: functional, PC-12
Settings: not given
Procedure, shortened: (§1)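 Rat PC12 cells grown in RPMI 1640 with 10% FCS, penicillin and streptomycin, then differentiated by a previously reported protocol. Differentiated cells were pretreated with compound at 1, 5 or 10 for 3 h before H2O2 exposure. Viability was read by MTT 24 h later and expressed relative to the H2O2-treated group.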

Molecule `Cc1cccc(C(=O)NC(=S)Nc2ccc(S(N)(=O)=O)cc2)c1` has an Activity of 50%.

System: PC-12
Assay: Neuroprotective activity against H2O2-induced rat differentiated PC12 cell death assessed as increase in cell viability at 5 uM after 24 hrs by MTT assay
Assay type: functional, cell-based
Settings: not given
Procedure, shortened: as §1

In the case of `O=c1c(O)c(-c2ccc(O)c(O)c2)oc2cc(O)cc(O)c12` [QUERCETIN], the Activity is reported as “Active”.

System: PC-12
Assay: Neuroprotective activity against H2O2-induced rat differentiated PC12 cell death assessed as increase in cell viability at 1 to 10 uM after 24 hrs by MTT assay
Assay type: functional, cell-based
Settings: not given
Procedure, shortened: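 Rat PC12 cells were grown in RPMI 1640 with 10% FCS plus penicillin/streptomycin, then differentiated by a published protocol. Differentiated cells were pretreated with compound at 1, 5 and 10 for 3 h before H₂O₂ exposure, with quercetin 5 as reference. Viability was measured by MTT after 24 h and expressed relative to the H₂O₂-treated group.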

In the case of `Cc1cccc(C(=O)NC(=S)Nc2ccc(S(N)(=O)=O)cc2)c1`, the Activity is reported as “Active”.

System: not listed separately
Assay: Inhibition of soybean 15-LOX1 by UV spectrophotometric analysis
Parameters: species or system Glycine max
Settings: not given

With `NS(=O)(=O)c1ccc(NC(=S)NC(=O)c2ccc([N+](=O)[O-])cc2)cc1` the IC50 was “ND(Insoluble)”.
For `NS(=O)(=O)c1ccc(NC(=S)NC(=O)c2ccc3ccccc3c2)cc1`, the IC50 was “Not Active”.

Same assay, conditions: read-out: IC50

First: NS(=O)(=O)c1ccc(NC(=S)NC(=O)c2cccc(Cl)c2)cc1
Second: Cc1cccc(C(=O)NC(=S)Nc2ccc(S(N)(=O)=O)cc2)c1
The IC50 of the first is 3.7-fold higher: 6.7 µM for the first, 1.8 µM for the second. The second is the more potent here.

`NS(=O)(=O)c1ccc(NC(=S)NC(=O)c2ccco2)cc1` and `NS(=O)(=O)c1ccc(NC(=S)NC(=O)c2cccs2)cc1` are within 1.5-fold of each other in IC50: 45 µM for the first, 36 µM for the second.

`COc1ccc(C(=O)NC(=S)Nc2ccc(S(N)(=O)=O)cc2)cc1` and `Cc1ccc(C(=O)NC(=S)Nc2ccc(S(N)(=O)=O)cc2)cc1` are within 1.5-fold of each other in IC50: 22.7 µM for the first, 28 µM for the second.

First: NS(=O)(=O)c1ccc(NC(=S)NC(=O)c2ccc(Cl)cc2)cc1
Second: NS(=O)(=O)c1ccc(NC(=S)NC(=O)c2ccccc2)cc1
The IC50 of the first is 4.2-fold higher: 25 µM for the first, 6 µM for the second.

`NS(=O)(=O)c1ccc(NC(=S)NC(=O)c2ccc(Cl)cc2Cl)cc1` and `NS(=O)(=O)c1ccc(NC(=S)NC(=O)c2ccccc2Cl)cc1` are within 1.5-fold of each other in IC50: 23.6 µM for the first, 18.7 µM for the second.

`O=c1c(O)c(-c2ccc(O)c(O)c2)oc2cc(O)cc(O)c12` [QUERCETIN] and `NS(=O)(=O)c1ccc(NC(=S)NC(=O)c2cc(F)c(F)c(F)c2F)cc1` are within 1.5-fold of each other in IC50: 18 µM for the first, 12.6 µM for the second.

`Cc1ccccc1C(=O)NC(=S)Nc1ccc(S(N)(=O)=O)cc1` and `NS(=O)(=O)c1ccc(NC(=S)NC(=O)c2cccc(F)c2)cc1` are within 1.5-fold of each other in IC50: 8.1 µM for the first, 8.7 µM for the second.

Reference: ChEMBL document CHEMBL3286096, “Synthesis, biological evaluation and docking study of 3-aroyl-1-(4-sulfamoylphenyl)thiourea derivatives as 15-lipoxygenase inhibitors” (Eur J Med Chem, 2014)
